Key:
Type in all cases: functional, cell-based
NCI-H460 = test: Cytotoxicity against human NCI-H460 cells assessed as reduction in cell viability incubated for 48 hrs by MTT assay; conditions: NCI-H460, 48 h
Procedure, shortened: (§1)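 Cells plated at 3000-4500 per well and treated after 24 h. DMSO stocks (20 mM) were diluted in medium to final DMSO <0.1%, twofold series […], 48 h. MTT (0.5 mg/mL) was added for 4 h, formazan dissolved in DMSO, absorbance read at 570 nm.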

HaCaT = test: Cytotoxicity against human HaCaT cells assessed as reduction in cell viability incubated for 48 hrs by MTT assay; procedure, shortened: as §1
BT-474 = test: Cytotoxicity against human BT-474 cells assessed as reduction in cell viability incubated for 48 hrs by MTT assay; conditions: BT-474, 48 h; procedure, shortened: as §1
MCF7 = test: Cytotoxicity against human MCF-7 cells assessed as reduction in cell viability incubated for 48 hrs by MTT assay; conditions: MCF7, 48 h; procedure, shortened: as §1
HeLa = test: Cytotoxicity against human HeLa cells assessed as reduction in cell viability incubated for 48 hrs by MTT assay; procedure, shortened: as §1

SMILES	IC50 (NCI-H460) [µM]	IC50 (HaCaT) [µM]	IC50 (BT-474) [µM]	IC50 (MCF7) [µM]	IC50 (HeLa) [µM]
COc1ccc(S(=O)(=O)N2CCN(C(=O)c3cn(Cc4cccc(OC)c4)nn3)CC2)cc1	> 30	> 30	> 30	> 30	> 30
COc1ccc(S(=O)(=O)N2CCN(C(=O)c3cn(Cc4cccc(Oc5ccccc5)c4)nn3)CC2)cc1	8.2	2.59	5.13	2.2	3.72
Cc1ccc(S(=O)(=O)N2CCN(C(=O)c3cn(Cc4ccccc4)nn3)CC2)cc1	> 30	> 30	> 30	> 30	> 30
O=C(c1cn(Cc2ccc(I)cc2)nn1)N1CCN(S(=O)(=O)c2ccccc2)CC1	> 30	> 30	> 30	> 30	> 30
COc1ccc(S(=O)(=O)N2CCN(C(=O)c3cn(Cc4ccc(F)cc4)nn3)CC2)cc1	> 30	> 30	> 30	> 30	> 30
O=C(c1cn(Cc2cccc(Oc3ccccc3)c2)nn1)N1CCN(S(=O)(=O)c2ccccc2)CC1	> 30	> 30	> 30	> 30	> 30
Cc1ccc(S(=O)(=O)N2CCN(C(=O)c3cn(Cc4ccc(F)cc4)nn3)CC2)cc1	> 30	> 30	> 30	> 30	> 30
O=C(c1cn(Cc2ccc(F)cc2)nn1)N1CCN(S(=O)(=O)c2ccccc2)CC1	> 30	> 30	> 30	> 30	> 30
O=C(c1cn(Cc2ccc(I)cc2)nn1)N1CCN(S(=O)(=O)c2ccc(Cl)cc2)CC1	2.25	2.22	4.96	1.34	5.74
O=C(c1cn(Cc2ccccc2)nn1)N1CCN(S(=O)(=O)c2ccccc2)CC1	> 30	> 30	> 30	> 30	> 30
COc1ccc(S(=O)(=O)N2CCN(C(=O)c3cn(Cc4ccc(I)cc4)nn3)CC2)cc1	> 30	> 30	> 30	> 30	> 30
Cc1ccc(S(=O)(=O)N2CCN(C(=O)c3cn(Cc4cccc(Oc5ccccc5)c4)nn3)CC2)cc1	> 30	> 30	> 30	> 30	> 30
O=C(c1cn(Cc2ccccc2)nn1)N1CCN(S(=O)(=O)c2ccc(Cl)cc2)CC1	> 30	> 30	> 30	> 30	> 30
CC(C)(C)c1ccc(S(=O)(=O)N2CCN(C(=O)c3cn(Cc4ccc(I)cc4)nn3)CC2)cc1	1.42	2.06	1.21	3.06	3.58
O=C(c1cn(Cc2ccccc2)nn1)N1CCN(S(=O)(=O)c2ccc(Br)cc2)CC1	> 30	> 30	> 30	> 30	> 30
O=C(c1cn(Cc2cccc(Oc3ccccc3)c2)nn1)N1CCN(S(=O)(=O)c2ccc(Cl)cc2)CC1	5.68	2.96	1.96	4.41	8.61
COC(=O)Nc1nc2cc(C(=O)c3cccs3)ccc2[nH]1 [NOCODAZOLE]	2.29	1.19	0.87	1.76	–
COc1cccc(Cn2cc(C(=O)N3CCN(S(=O)(=O)c4ccc(Br)cc4)CC3)nn2)c1	> 30	> 30	> 30	> 30	> 30
COc1ccc(S(=O)(=O)N2CCN(C(=O)c3cn(Cc4ccccc4)nn3)CC2)cc1	> 30	> 30	> 30	> 30	> 30
COc1cccc(Cn2cc(C(=O)N3CCN(S(=O)(=O)c4ccccc4)CC3)nn2)c1	> 30	> 30	> 30	> 30	> 30
COc1cccc(Cn2cc(C(=O)N3CCN(S(=O)(=O)c4ccc(Cl)cc4)CC3)nn2)c1	> 30	> 30	> 30	> 30	> 30
O=C(c1cn(Cc2ccc(F)cc2)nn1)N1CCN(S(=O)(=O)c2ccc(Br)cc2)CC1	> 30	> 30	> 30	> 30	> 30
Cc1ccc(S(=O)(=O)N2CCN(C(=O)c3cn(Cc4ccc(I)cc4)nn3)CC2)cc1	> 30	> 30	> 30	> 30	> 30
CC(C)(C)c1ccc(S(=O)(=O)N2CCN(C(=O)c3cn(Cc4ccccc4)nn3)CC2)cc1	> 30	> 30	> 30	> 30	> 30
CC(C)(C)c1ccc(S(=O)(=O)N2CCN(C(=O)c3cn(Cc4cccc(Oc5ccccc5)c4)nn3)CC2)cc1	5.05	4.34	3.89	3.28	3.7
CC(C)(C)c1ccc(S(=O)(=O)N2CCN(C(=O)c3cn(Cc4ccc(F)cc4)nn3)CC2)cc1	> 30	> 30	> 30	> 30	> 30
O=C(c1cn(Cc2ccc(I)cc2)nn1)N1CCN(S(=O)(=O)c2ccc(Br)cc2)CC1	3.55	2.48	2.33	2.73	6.52
COc1cccc(Cn2cc(C(=O)N3CCN(S(=O)(=O)c4ccc(C(C)(C)C)cc4)CC3)nn2)c1	> 30	> 30	> 30	> 30	> 30
O=C(c1cn(Cc2ccc(F)cc2)nn1)N1CCN(S(=O)(=O)c2ccc(Cl)cc2)CC1	> 30	> 30	> 30	> 30	> 30
